Measurements from BindingDB's records for doi:10.1021/jm9802620 (University of Washington, 1998).

What was measured:
[1] = biological target: Glyceraldehyde-3-phosphate dehydrogenase (GAPDH); experiment: Inhibitory activity measured for Glyceraldehyde-3-phosphate dehydrogenase (GAPDH) in Leishmania. mexicana
Summary of the method: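 Recombinant glycosomal GAPDH of L. mexicana, T. cruzi or T. brucei; human enzyme from erythrocytes. NADH formation followed at 340 nm, 21 °C, in 0.1 M triethanolamine-HCl pH 7.6 with DTT, NaN3, MgSO4, EDTA, 10 mM K2HPO4, 0.8 mM glyceraldehyde-3-phosphate, 0.19 mM NAD+, 5% DMSO. Reaction started with enzyme. IC50 from 0–1 min initial rates at ≥5 inhibitor levels versus DMSO control.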

[2] = biological target: Glyceraldehyde-3-phosphate dehydrogenase (GAPDH); experiment: Inhibitory activity was measured for Glyceraldehyde-3-phosphate dehydrogenase (GAPDH) in Leishmania. mexicana.

Compound | IC50 [1] [mM] | IC50 [2] [mM]
OC[C@H]1OC(n2cnc3c(N[C@@H]4CCCc5ccccc54)ncnc32)[C@H](O)[C@@H]1O (stereo not given in full) | 0.36 | –
Nc1ccc(CNc2ncnc3c2ncn3C2O[C@H](CO)[C@@H](O)[C@H]2O)cc1 (stereo not given in full) | 3.1 | –
CC(C)=CCNc1ncnc2c1ncn2C1O[C@H](CO)[C@@H](O)[C@H]1O (stereo not given in full) | > 5 | –
Cc1cccc(CNc2ncnc3c2ncn3C2O[C@H](CO)[C@@H](O)[C@H]2O)c1 (stereo not given in full) | 0.7 | –
CC(C)CCNc1ncnc2c1ncn2C1O[C@H](CO)[C@@H](O)[C@H]1O (stereo not given in full) | – | 3.7
